Results of several laboratories.
Protocols differ between the studies behind these lines.
Dual specificity calcium/calmodulin-dependent 3',5'-cyclic nucleotide phosphodiesterase 1B: Dual specificity calcium/calmodulin-dependent 3',5'-cyclic nucleotide phosphodiesterase 1B (Homo sapiens, UniProt Q01064)
PTPN12: Tyrosine-protein phosphatase non-receptor type 12 (PTPN12, Homo sapiens, UniProt Q05209)
TPR: Trypanothione reductase (TPR, Trypanosoma cruzi, UniProt P28593)
Fructose-1,6-bisphosphatase 1: Fructose-1,6-bisphosphatase 1 (Mus musculus, UniProt Q9QXD6)
GRM3: Metabotropic glutamate receptor 3 (GRM3, Homo sapiens, UniProt Q14832)
NPSR1: Neuropeptide S receptor (NPSR1, Homo sapiens, UniProt Q6W5P4)
SLC6A2: Sodium-dependent noradrenaline transporter (SLC6A2, Homo sapiens, UniProt P23975)
Aldo-keto reductase family 1 member A1: Aldo-keto reductase family 1 member A1 (Rattus norvegicus, UniProt P51635)

Cc1nn2c(-c3c(C)nn(C)c3-c3ccc(C(F)(F)F)cc3)nc(CO)c2c(=O)[nH]1  IC50 (Dual specificity calcium/calmodulin-dependent 3',5'-cyclic nucleotide phosphodiesterase 1B; enzyme activity; inhibitor): 5.26 µM
CCN(CC)C(=S)SSC(=S)N(CC)CC  IC50 (PTPN12; enzyme activity; inhibitor; fluorescence): > 500 µM
ClCCOC(c1ccccc1)c1ccccc1  IC50 (TPR; enzyme activity; inhibitor; absorbance): 82.9 µM
O=P(O)(O)OC[C@H]1O[C@@](CO)(OP(=O)(O)O)[C@@H](O)[C@@H]1O  IC50 (Fructose-1,6-bisphosphatase 1; enzyme activity; inhibitor): 1.69 µM
COc1ccc(-c2cc(C(N)=O)ncc2OCc2ccnc(OC)c2)c(F)c1  IC50 (GRM3; ion flux; antagonist): > 10 µM
COc1cccc(C2c3c(ncn(-c4ccccc4-c4ccccc4)c3=N)Oc3ccc4ccccc4c32)c1 (centres unmarked)  IC50 (NPSR1; cAMP; antagonist; TR-FRET): 38.7 µM
Clc1ccc(C(c2ccccc2)c2nnnn2CCCCN2CCC(CCCc3ccccc3)CC2)cc1 (centres unmarked)  IC50 (SLC6A2; transporter uptake; inhibitor): 0.232 µM
COc1cccc(C2c3c(ncn(-c4ccccc4OC)c3=N)Oc3ccc4ccccc4c32)c1 (centres unmarked)  IC50 (NPSR1; calcium signal; antagonist): 1.1 µM
Fc1ccc(C(c2ccc(F)cc2)c2nnnn2CCCCN2CCC(Cc3ccc(Cl)c(Cl)c3)CC2)cc1  IC50 (SLC6A2; transporter uptake; inhibitor): 0.521 µM
COc1ccc2nc(/N=C3/NC(=O)C(=Cc4ccc(Cl)cc4)S3)sc2c1  IC50 (Aldo-keto reductase family 1 member A1; enzyme activity; inhibitor; absorbance; pH 7.2): 18.3 µM
NCCCc1ccccc1  IC50 (TPR; enzyme activity; inhibitor; absorbance): > 100 µM
O=C1NC(=O)/C(=C/c2ccc(OCCNc3nc4c(cnn4C4CCCC4)c(=O)[nH]3)c(F)c2)S1  IC50 (Dual specificity calcium/calmodulin-dependent 3',5'-cyclic nucleotide phosphodiesterase 1B; enzyme activity; inhibitor): 0.0065 µM
c1ccc(CCC2CCN(CCCn3nnnc3C(c3ccccc3)c3ccccc3)CC2)cc1  IC50 (SLC6A2; transporter uptake; inhibitor): 0.41 µM
COc1ccc2c(Oc3ccc4c(C(=O)Nc5ccccc5N)cccc4c3)ccnc2c1  IC50 (Fibroblast growth factor receptor 1 (FGFR1, Homo sapiens, UniProt P11362); enzyme activity; inhibitor): > 0.5 µM
CC(C)Cc1sc(N)nc1-c1ccc(P(=O)(O)O)o1  IC50 (Fructose-1,6-bisphosphatase 1; enzyme activity; inhibitor): 0.3 µM
C1CNCCN1  IC50 (TPR; enzyme activity; inhibitor; absorbance): > 100 µM
N=c1n(CCN2CCCCC2)c2ccccc2n1CC(O)COc1ccc(Cl)cc1Cl (centres unmarked)  IC50 (TPR; enzyme activity; inhibitor): ≤ 10 µM
COc1ccc(-c2cc(C(N)=O)ncc2OCc2cnc(OC)nc2)c(F)c1  IC50 (GRM3; ion flux; antagonist): > 10 µM
COc1ccc(-n2cnc3c(c2=N)C(c2cccc(OC)c2)c2c(ccc4ccccc24)O3)cc1 (centres unmarked)  IC50 (NPSR1; calcium signal; antagonist): 4.38 µM
O=c1[nH]c(=S)n(Cc2ccc(Cl)cc2CNCC(F)(F)F)c2cc[nH]c12  IC50 (Myeloperoxidase (MPO, Homo sapiens, UniProt P05164); enzyme activity; inhibitor): 0.035 µM
CN1CCN(c2ccc(Nc3ncc4cc(C#N)c(=O)n(C5CCCC5)c4n3)cc2)CC1  IC50 (Fibroblast growth factor receptor 4 (FGFR4, Homo sapiens, UniProt P22455); enzyme activity; inhibitor): 1.53 µM
O=C1c2ccccc2-c2cccc3cccc1c23  IC50 (PTPN12; enzyme activity; inhibitor; fluorescence): > 150 µM
COc1cccc(C2c3c(ncn(-c4ccccc4C)c3=N)Oc3ccc4ccccc4c32)c1 (centres unmarked)  IC50 (NPSR1; cAMP; antagonist; TR-FRET): 9.72 µM
C=CC(=O)Nc1cc(Nc2nccc(Nc3cc(Cl)c(F)cc3C(C)(C)O)n2)c(OC)cc1N1CC[C@@H](N(C)C)C1  IC50 (MAP kinase-interacting serine/threonine-protein kinase 2 (MKNK2, Homo sapiens, UniProt Q9HBH9); enzyme activity; inhibitor; with preincubation): 1.03 µM
COc1ccc(-c2cc(C(N)=O)ncc2OCc2ccc(F)nc2)c(F)c1  IC50 (GRM3; ion flux; antagonist): > 10 µM
COc1ccc(/C=C2\SC(=Nc3nc4ccc(OC)cc4s3)NC2=O)cc1  IC50 (Aldo-keto reductase family 1 member A1; enzyme activity; inhibitor; absorbance; pH 7.2): 4.21 µM
COc1cccc(C2c3c(ncn(-c4ccccn4)c3=N)Oc3ccc4ccccc4c32)c1 (centres unmarked)  IC50 (NPSR1; calcium signal; antagonist): 5.51 µM
ClCCOC1c2ccccc2CCc2ccccc21  IC50 (TPR; enzyme activity; inhibitor; absorbance): 29.7 µM
N=c1c2c(ncn1Cc1ccccc1)Oc1ccc3ccccc3c1C2c1ccccc1 (centres unmarked)  IC50 (NPSR1; cAMP; antagonist; TR-FRET): 3.07 µM
O=C(O)c1cc(O)c2c(c1)[C@H]([C@H]1c3cc(C(=O)O)cc(O)c3C(=O)c3c(O[C@@H]4O[C@H](CO)[C@@H](O)[C@H](O)[C@H]4O)cccc31)c1cccc(O[C@@H]3O[C@H](CO)[C@@H](O)[C@H](O)[C@H]3O)c1C2=O  IC50 (PTPN12; enzyme activity; inhibitor): 0.2 µM
COc1ccc(-c2cc(C(N)=O)ncc2OCc2ccncc2)c(F)c1  IC50 (GRM3; ion flux; antagonist): > 10 µM
Clc1ccc(C(c2ccccc2)c2nnnn2CCCN2CCC(CCCc3ccccc3)CC2)cc1 (centres unmarked)  IC50 (SLC6A2; transporter uptake; inhibitor): 0.527 µM
O=S1(=O)O[C@@H]2[C@H](O)[C@@H](O)[C@H](O)[C@@H](CO)[C@@H]2O1  IC50 (bglA (Thermotoga maritima, UniProt Q08638); enzyme activity; inhibitor; pH 6.8; with preincubation): > 100 µM
Clc1ccc(C(c2ccccc2)c2nnnn2CCCCN2CCN(CC=Cc3ccccc3)CC2)cc1 (centres unmarked)  IC50 (SLC6A2; transporter uptake; inhibitor): 0.985 µM
CCN(CC)CCn1c(=N)n(CC(O)c2ccc(Cl)c(Cl)c2)c2ccccc21 (centres unmarked)  IC50 (TPR; enzyme activity; inhibitor): ≤ 10 µM
Cc1cnc(-c2ccc(-c3ccc(NC(=O)Nc4c(F)cc(F)cc4F)cc3F)c3c2C(=O)NC3)[nH]1  IC50 (Serine/threonine-protein kinase/endoribonuclease IRE2 (ERN2, Homo sapiens, UniProt Q76MJ5); enzyme activity; inhibitor): 0.0148 µM
O=C(Oc1cc(O)cc2c1C[C@@H](OC(=O)c1cc(O)c(O)c(O)c1)[C@@H](c1cc(O)c(O)c(O)c1)O2)c1cc(O)c(O)c(O)c1  IC50 (PTPN12; enzyme activity; inhibitor; fluorescence): 0.02 µM
COc1ccc(C2c3c(ncn(CCCc4ccccc4)c3=N)Oc3ccc4ccccc4c32)cc1OC (centres unmarked)  IC50 (NPSR1; calcium signal; antagonist): > 30 µM
Cc1ccc(C(O)Cn2c(=N)n(CCN3CCCCC3)c3ccccc32)cc1 (centres unmarked)  IC50 (TPR; enzyme activity; inhibitor): ≤ 10 µM
Clc1ccc2c(c1)N(CCCN1CCN(CCCc3ccccc3)CC1)c1ccccc1S2  IC50 (TPR; enzyme activity; inhibitor; absorbance): 0.75 µM
COc1cccc(C2c3c(ncn(-c4cccc(C#N)c4)c3=N)Oc3ccc4ccccc4c32)c1 (centres unmarked)  IC50 (NPSR1; cAMP; antagonist; TR-FRET): 19.4 µM
CCN(CC)CCOc1ccc2c(c1)C(=O)c1cc(OCCN(CC)CC)ccc1-2  IC50 (Cholinesterase (BCHE, Homo sapiens, UniProt P06276); enzyme activity; inhibitor): > 50 µM
CN[C@H]1CC[C@@H](c2ccc(Cl)c(Cl)c2)c2ccccc21  IC50 (PTPN12; enzyme activity; inhibitor; fluorescence): 55 µM
N=c1n(CCOc2ccccc2)c2ccccc2n1CCN1CCCCC1  IC50 (TPR; enzyme activity; inhibitor): ≤ 10 µM
Cc1ccc(C(=O)Nc2ccc(S(=O)(=O)O)c3cc(S(=O)(=O)O)cc(S(=O)(=O)O)c23)cc1NC(=O)c1cccc(NC(=O)Nc2cccc(C(=O)Nc3cc(C(=O)Nc4ccc(S(=O)(=O)O)c5cc(S(=O)(=O)O)cc(S(=O)(=O)O)c45)ccc3C)c2)c1  IC50 (PTPN12; enzyme activity; inhibitor): 11 µM
N=c1n(CCN2CCCCC2)c2ccccc2n1CC(O)COc1ccccc1 (centres unmarked)  IC50 (TPR; enzyme activity; inhibitor): ≤ 10 µM
COc1ccc2nc(/N=C3/NC(=O)C(=Cc4cc(OC)c(O)c(OC)c4)S3)sc2c1  IC50 (Aldo-keto reductase family 1 member A1; enzyme activity; inhibitor; absorbance; pH 7.2): 42.1 µM
O=C1c2ccccc2C(=O)c2c(O)c(O)cc(O)c21  IC50 (PTPN12; enzyme activity; inhibitor): 5 µM
O=S(=O)(Nc1nc2cc(Cl)ccc2o1)c1cc(Cl)ccc1Cl  IC50 (Fructose-1,6-bisphosphatase 1; enzyme activity; inhibitor): 4.58 µM
CCCc1ccccc1  IC50 (TPR; enzyme activity; inhibitor; absorbance): > 100 µM
COc1ccc(C2=NN(C3CCCCCC3)C(=O)[C@@H]3CC=CC[C@H]23)cc1-c1ccc(C(N)=O)cc1 (relative stereo)  IC50 (Dual specificity calcium/calmodulin-dependent 3',5'-cyclic nucleotide phosphodiesterase 1B; enzyme activity; inhibitor): > 10 µM
COc1ccc2nc(/N=C3/NC(=O)C(=Cc4ccccc4)S3)sc2c1  IC50 (Aldo-keto reductase family 1 member A1; enzyme activity; inhibitor; absorbance; pH 7.2): > 50 µM
COc1ccc(-c2cc(C(N)=O)ncc2OCc2ccc(OC)nc2)c(F)c1  IC50 (GRM3; ion flux; antagonist): > 10 µM
